Jurkat NFkB inh: inhibitors of the PMA/ionomycin-induced NF-kB reporter in Jurkat cells; 330,000 compounds, 0.53% hits; PMA/ionomycin-induced NF-kB luciferase reporter, luminescence; AID 435003; inhibition, % at 4 µM; in the data active = inhibition above about 50%
GPR7 antag: human neuropeptides B/W receptor 1 antagonism; P48145; GPR7-expressing cells, fluorescence antagonist assay; inhibition, % at 4.4 µM; 290,000 compounds, 1.1% hits; AID 1861; in the data active = inhibition above about 16%, passing the limit was not always enough;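 note: cells stimulated with the agonist NPW; 0% = agonist with vehicle and 100% = vehicle without agonist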
Target sequence (P48145 whole entry, looked up): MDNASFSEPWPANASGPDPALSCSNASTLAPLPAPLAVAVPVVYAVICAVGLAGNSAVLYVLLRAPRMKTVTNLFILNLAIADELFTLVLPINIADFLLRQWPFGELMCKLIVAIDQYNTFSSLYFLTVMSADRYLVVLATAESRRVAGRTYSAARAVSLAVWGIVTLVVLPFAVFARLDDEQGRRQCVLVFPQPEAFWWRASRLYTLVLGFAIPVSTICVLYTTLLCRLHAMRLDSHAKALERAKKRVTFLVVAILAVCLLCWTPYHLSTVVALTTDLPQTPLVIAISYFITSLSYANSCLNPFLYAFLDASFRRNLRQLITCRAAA
697 NFkB inh: lowers PMA/ionomycin-induced NF-kB signal in 697 B cells. 697 B-cell NF-kB luciferase reporter, 16 h. inhibition, % at 4 µM. 330,000 compounds, 0.33% hits. AID 435022; in the data active = inhibition above about 35%
HSF1 inhib: HSF1 inhibition; NIH3T3-HGL HSE-luciferase, MG132-induced, luminescence 8 h; stronger effect = lower value; activity change, negative = inhibition, % at 7.5 µM (by protocol); 300,000 compounds, 0.77% hits; AID 2098;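 active = more than half of replicate wells show activity change below -50%, luminescence cut by over half; inconclusive = some wells, but at most half, below -50%; inactive = no replicate well below -50%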;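 note: luciferase reports HSF-1 transcriptional activity via heat shock element; 0% = median of DMSO wells and -100% = zero luminescence signal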
T cruzi inh: T. cruzi replication inhibition; T. cruzi beta-gal in NIH3T3, luminescence, 90 h; inhibition, % (concentration not given with the values); 300,000 compounds, 1.4% hits;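 active = mean inhibition across valid replicates above about 55%, limit read from the data; inconclusive = mean below that limit but half or more replicates reach it; inactive = mean below it, under half of replicates reach it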;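 note: signal also drops with host cell toxicity which is not excluded here; 0% = plate median of DMSO wells and 100% = zero luminescence signal; higher percent means less beta-gal luminescence so fewer parasites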
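Assay system: NIH/3T3 host cells with β-galactosidase reporter T. cruzi; input: 5,000 host fibroblasts per well; compound: single 50 nL compound addition per well in DMSO; timing: ≥90 h infection period, 3 h prior cell attachment; measured by: GalScreen β-gal luminescence, detergent lysis, 60 min; evaluation: percent inhibition of parasite-derived β-gal signal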
HSF-1 act: increases HSF-1 driven luciferase reporter signal; NIH3T3-HGL HSF-1 luciferase reporter, MG132, 8 h; 100% = twice DMSO control signal; AID 504408; activation, % at 9 µM; 300,000 compounds, 1.7% hits;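 active = mean replicate activation of at least 50% with a set share of replicates each reaching 50%; inconclusive = only one of those two conditions met; inactive = mean below 50% and too few replicates reaching it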;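 note: 0% = median of the neutral control wells and 100% = twice that signal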
Jurkat NFkB conf: inhibitors of the PMA/ionomycin-induced NF-kB reporter in Jurkat cells, retest; shares compounds with Jurkat NFkB inh; Jurkat NF-kB luciferase, 16 h; inhibition, % at 4 µM; 2,700 compounds, 27% hits;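 active = inhibition reaching about 45% at 4 µM in either replicate, limit read from the data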;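 note: plate controls were PMA/ionomycin stimulated DMSO wells for no effect and unstimulated DMSO wells for full effect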
697 NFkB conf: lowers PMA/ionomycin-induced NF-kB signal in 697 B cells | 2,000 compounds, 35% hits | inhibition, % at 4 µM | shares compounds with 697 NFkB inh | 697 B-cell NF-kB luciferase, 16 h; in the data active = inhibition mostly above about 28%, no sharp cut-off; inactive = mostly below about 22%
An asterisk follows results filed as active; ? = inconclusive; / = no result shown. Rows were chosen to be rich in hits. Some 4.8% of all compounds tested hit in one or more screens of this group.

SMILES	Jurkat NFkB inh	GPR7 antag	697 NFkB inh	HSF1 inhib	T cruzi inh	HSF-1 act	Jurkat NFkB conf	697 NFkB conf
O=C(c1ccccc1)n1c(=S)nc2ccccn21	-157	/	-319	-23	0	-15	-61	-274
O=C(NC(=S)Nc1ccc(Cl)cn1)c1cccs1	-164	-7	-324	-10	-18	9	-100	-167
Cc1nn(C(C)(C)C)c(C)c1/C=N/OC(=O)Nc1ccc(Cl)cc1	75*	-6	52*	-92*	9	-92	95*	63*
C=CCNc1nc(-c2ccc(Cl)cc2)cs1	-157	-10	-151	34	-31	?	-27	/
Brc1ccc(-c2nnc(-c3ccccc3Br)o2)cc1	-194	9	-308	18	15	44	-95	-267
COc1ccc(N=Cc2c(O)[nH]c3ccccc23)cc1	-186	-12	-297	40	1	63*	-32	-109
CC(C)(C)C(=O)Nc1ccc(C(=O)OC2CCCCC2)cc1	-189	1	-301	29	15	44	-164	-253
Cc1noc(C)c1COc1ccc(C(=O)NCCc2ccccn2)cc1	16	-3	10	-4	-25	14	/	/
NC(=O)c1ccccc1OCC(=O)Nc1ccc(Cl)c(Cl)c1	-187	8	-372	50	1	91*	-121	-389
Cc1cccc(-n2ncc3c(N4CC(C)CC(C)C4)ncnc32)c1 (stereo not given)	-166	-9	-199	-6	14	-23	-107	/
Cc1ccc(/C=N\Nc2nc3ccc(Cl)cc3[nH]2)o1	-88	-9	-107	27	21	?	/	/
Cc1ccc(-c2nnc(/C=C/c3ccccc3)o2)cc1	-188	-13	-312	-23	?	-40	-149	-253
CC1(C)CC(N2CCCC2)=CC(=[N+]2CCCCCC2)C1	57*	26*	71*	-3	57*	-3	63*	51*
O=C(c1c(F)cccc1F)N(C1CCCCC1)C1CCCCC1	7	-23	20	-4	32	10	/	/
Clc1ccc(-c2cnn3c(-c4ccncc4)ccnc23)cc1	-159	1	-376	-7	2	-8	-89	-300
N#C/C(=C\c1ccc(N2CCOCC2)cc1)c1ccccc1	-180	-4	-254	-4	-7	-16	-98	-200
CCCCN1/C(=C/c2cccc[n+]2C)Sc2cc(NC(C)=O)ccc21	-9	5	6	-2	13	-8	/	/
CN(C)c1ccc(N=Nc2ccccc2Br)cc1	-132	-16	-279	-9	4	-11	/	-379
Cc1cccc(S(=O)(=O)Nc2ccc(-c3nc4ccc(C)cc4s3)cc2)c1	-179	-19	-165	6	2	5	-52	/
Cc1ccc(NC(=O)CN(C)C(=O)c2cc(-c3ccccc3)nn2-c2ccccc2)cc1	-1	/	3	/	/	/	/	/
C(=N\Nc1nc(-c2cccnc2)nc2ccccc12)/c1ccccc1	-16	-19	-25	-2	-9	4	/	/
O=C(NCCNCCO)C1(C(F)(F)F)C/C(=C\CCO)CCCO1 (stereo not given)	54*	/	61*	-3	1	-11	83*	58*
Nc1nc(NCc2ccccc2Cl)n(-c2ccccc2)n1	13	-11	15	7	-7	-1	/	/
O=C(Nc1ccc(Cl)cn1)c1cc2ccccc2o1	-152	-2	-232	27	-4	?	-102	/
Cc1ccc(N/C=C/C(=O)c2cccs2)cc1	-158	0	-261	-5	-1	-9	9	-133
SMILES	Jurkat NFkB inh	GPR7 antag	697 NFkB inh	HSF1 inhib	T cruzi inh	HSF-1 act	Jurkat NFkB conf	697 NFkB conf
O=C(Nc1ccc(-c2noc(CCc3ccccc3)n2)cc1)c1ccco1	-187	4	-296	29	9	47	-84	-184
CN(C)C1=NCCN1CCC1CCCCC1	-3	/	-11	/	/	/	/	/
COc1cc([C@@H]2c3cc4c(cc3[C@H](O)[C@H]3COC(=O)[C@H]23)OCO4)cc(OC)c1OC	73*	16	-327	-69*	13	-74	62*	-96
Cc1cc(Nc2ccccc2)cc(=O)n1C	-29	/	2	-2	-4	6	/	/
CCCCCCCCCCCCCCCC[n+]1cccc2ccccc21	88*	11	62*	/	/	/	88*	23*
COc1ccc(NC(=O)CSc2nc(SC)ns2)cc1	-154	0	-58	24	18	27	-45	/
Fc1ccc(-c2csc(Nc3ccccn3)n2)c(F)c1	-168	-13	-295	23	28	38	-119	-160
COc1ccc(-c2csc(Nc3ccccn3)n2)cc1OC	-178	-4	-265	22	6	48	-102	-93
COc1cc(/C=N/NC(=S)Nc2cccc(C(=O)O)c2)ccc1O	54*	-4	38*	?	-9	-50	50*	38*
c1ccc(-c2cnc(-c3ccccc3)nn2)cc1	-178	/	-240	31	-13	28	-102	/
Cn1c(-c2ccccc2F)cc2onc(-c3ccccc3)c2c1=O	-232	/	-349	/	/	/	-98	-403
CCOc1ccc(-c2cc(C(=O)N/N=C/c3cccnc3)c3ccccc3n2)cc1	58*	-3	-393	1	18	21	-4	-301
Clc1ccc(-c2cn3ccccc3n2)cc1	-177	4	-290	39	-22	39	-114	-248
COc1ccc(OCc2cccc(C(=O)O)c2)cc1	88*	/	80*	-90*	-17	-91	88*	71*
Cc1cccc(NC(=O)c2nc[nH]c2C(=O)NC2CCN(C(=O)OC(C)(C)C)CC2)c1	11	/	-6	/	/	/	/	/
Cc1ccc(Nc2nc(=O)c3cccnc3s2)c(Br)c1	8	-17	-283	2	-3	-11	/	-254
COc1ccc(/C=C/c2cc(-c3ccc(C)cc3)o[n+]2C)cc1	61*	-11	93*	3	59*	-1	52*	41*
CCCN1CCN(CCCNC(=O)c2cc3c(=O)oc4ccc(C)cc4c3s2)CC1	5	-7	14	4	12	6	/	/
N#CC1(c2ccc(NC(=O)c3ccccc3F)cc2)CCCC1	-210	-2	-281	13	27	49	-166	-214
C=C1C(=O)O[C@@H]2C[C@@H](C)[C@@H]3C=CC(=O)[C@@]3(C)[C@@H](OC(C)=O)[C@H]12	96*	/	100*	-86*	?	-87	98*	100*
NNC(=O)c1ccc(CSc2nc3ccccc3[nH]2)cc1	-18	13	1	1	-1	13	/	/
Oc1cccc(/C=C/c2ccc3cccc(O)c3n2)c1	-167	18	-360	-15	-22	-26	-142	-77

Screening results deposited in PubChem by several laboratories.
